Assay results from different studies.
≈ marks a conversion by molar mass, not a printed value.

| Compound | organism | assay | test system | setting | quantity | result |
| --- | --- | --- | --- | --- | --- | --- |
| COC(=O)c1cc(-c2cccc(NC(=O)Nc3ccc(F)c(F)c3)c2)on1 | Acinetobacter baumannii | microbial growth, broth dilution | BAA1605 |  | MIC | > 64 µg/mL |
| C[n+]1c(/C=C/c2c[nH]c3ccccc23)cc(/C=C2\Sc3ccccc3N2CCCN2CCOCC2)c2ccccc21.[I-] | Acinetobacter baumannii | microbial growth, broth dilution | ATCC19606 | drug-resistant strain | MIC | > 64 µg/mL |
| C=C1CC[C@H](O)C/C1=C/C=C1\CCC[C@]2(C)[C@@H]([C@H](C)CCCC(C)C)CC[C@@H]12 | Hepatitis C virus | viral replication, inhibitor, luciferase | BM4-5, GETYPE1B | 72 h, replicon | EC50 | 6.1 µM |
| CCC1CCC2(CC1)SC(C)C(=O)N2NC(=O)c1[nH]c2ccc(Cl)cc2c1-c1ccccc1 (centres unmarked) | Enterovirus B | viral replication, inhibitor | Vero, B4 |  | EC50 | > 100 µM |
| COC(=O)c1cc(-c2cccc(NC(=O)Nc3cc(Cl)ccc3Cl)c2)on1 | Acinetobacter baumannii | microbial growth, broth dilution | BAA1605 |  | MIC | > 64 µg/mL |
| COc1nc(N)nc2c1ncn2[C@@H]1O[C@H](COP(=O)(N[C@@H](C)C(=O)OCC(C)(C)C)Oc2cccc3ccccc23)[C@@H](O)[C@@]1(C)O (some centres unmarked) | Hepatitis C virus | viral replication, inhibitor | GETYPE1A | 96 h, replicon | EC90 | 0.004 µM |
| CC1SC2(CCCCC2)N(NC(=O)c2[nH]c3ccc(Cl)cc3c2-c2ccccc2)C1=O (centres unmarked) | Enterovirus B | viral replication, inhibitor | Vero, B4 |  | EC50 | > 100 µM |
| COC(=O)c1cc(-c2cccc(NC(=O)Nc3ccccc3)c2)on1 | Acinetobacter baumannii | microbial growth, broth dilution | BAA1605 |  | MIC | > 64 µg/mL |
| O=C(NN1C(=O)CSC12CCC(c1ccccc1)CC2)c1[nH]c2ccc(Cl)cc2c1-c1ccccc1 (centres unmarked) | Enterovirus B | viral replication, inhibitor | Vero, B4 |  | EC50 | > 100 µM |
| COC(=O)N[C@H](C(=O)N1CCC[C@H]1c1ncc(-c2ccc(-c3cnc([C@@H]4CCCN4C(=O)[C@@H](NC(=O)OC)C(C)C)[nH]3)cc2)[nH]1)C(C)C | Hepatitis C virus | viral replication, inhibitor | Huh-7, GETYPE1B | replicon | EC90 | > 0.001 µM |
| CCC1CCC2(CC1)SCC(=O)N2NC(=O)c1[nH]c2ccc(Cl)cc2c1-c1ccccc1 (centres unmarked) | Enterovirus B | viral replication, inhibitor | Vero, B4 |  | EC50 | > 100 µM |
| CCCCCCNC(=S)Nc1cccc(-c2cc(C(=O)OC)no2)c1 | Acinetobacter baumannii | microbial growth, broth dilution | BAA1605 |  | MIC | > 64 µg/mL |
| O=C(NN1C(=O)CSC12CCCCC2)c1[nH]c2ccc(Cl)cc2c1-c1ccccc1 | Enterovirus B | viral replication, inhibitor | Vero, B4 |  | EC50 | > 100 µM |
| COC(=O)c1cc(-c2cccc(NC(=S)Nc3ccc(F)cc3)c2)on1 | Acinetobacter baumannii | microbial growth, broth dilution | BAA1605 |  | MIC | > 64 µg/mL |
| Cc1c(NN=C(C#N)C2=NC(=O)CS2)c(=O)n(-c2ccccc2)n1C | Acinetobacter baumannii | microbial growth, well diffusion |  | 100000 µg/mL | inhibition zone | 27 mm |
| CC1(C)S[C@@H]2[C@H](NC(=O)[C@H](N)c3ccccc3)C(=O)N2[C@H]1C(=O)O | Acinetobacter baumannii | microbial growth, broth dilution | ATCC19606 | drug-resistant strain | MIC | 64 µg/mL (≈ 183 µM) |
| CC1SC2(CCC(c3ccccc3)CC2)N(NC(=O)c2[nH]c3ccc(Cl)cc3c2-c2ccccc2)C1=O (centres unmarked) | Enterovirus B | viral replication, inhibitor | Vero, B4 |  | EC50 | > 100 µM |
| C[n+]1c(/C=C/c2ccc(O)cc2)cc(/C=C2\Sc3ccccc3N2CCCN2CCCC2)c2ccccc21.[I-] | Acinetobacter baumannii | microbial growth, broth dilution | ATCC19606 | drug-resistant strain | MIC | > 64 µg/mL |
| COC(=O)c1cc(-c2cccc(NC(=O)Nc3ccc(C(F)(F)F)cc3)c2)on1 | Acinetobacter baumannii | microbial growth, broth dilution | BAA1605 |  | MIC | > 64 µg/mL |
| C=C1/C(=C\C=C2/CCC[C@]3(C)[C@@H]([C@H](C)CCCC(C)(C)O)CC[C@@H]23)C[C@@H](O)C[C@@H]1O | Hepatitis C virus | viral replication, inhibitor, luciferase | GETYPE2A | 5 days, replicon | EC50 | 4.71 µM |
